Laboratory results published in ChEMBL document CHEMBL4152223 (Eur J Med Chem, 2018).
Values after ≈ are worked out from the molar mass of the structure shown.

Tests used:
Mycobacterium avium [1] = experiment: Antimycobacterial activity against INH/RIF/OFX resistant Mycobacterium avium 330/88 after 14 days; format: functional; details: 330/88, 336 h
HepG2 = experiment: Cytotoxicity against human HepG2 cells assessed as reduction in cell viability by MTS assay; format: cell-based
In short: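 HepG2 human hepatocellular carcinoma cells (passage 2-4) were cultured in Eagle's MEM with 10% FBS, 1% L-glutamine and non-essential amino acids. Compounds were dissolved in DMSO and tested in triplicate at eight concentrations. Viability was read by colorimetric MTS tetrazolium reduction. Controls were 100% viability and 0% viability (10% DMSO). IC50 is the concentration reducing viability to 50% of control.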

[2] = test system: Mycobacterium tuberculosis; experiment: Antimycobacterial activity against Mycobacterium tuberculosis H37Rv after 14 days; format: functional; details: 336 h
Mycobacterium kansasii [3] = experiment: Antimycobacterial activity against Mycobacterium kansasii 235/80 after 7 days; format: functional; details: 235/80, 168 h
[4] = test system: Mycobacterium tuberculosis; experiment: Antimycobacterial activity against Mycobacterium tuberculosis H37Rv after 21 days; format: functional; details: 504 h
Mycobacterium kansasii [5] = experiment: Antimycobacterial activity against Mycobacterium kansasii 6509/96 after 21 days; format: functional; details: 6509/96, 504 h
Mycobacterium kansasii [6] = experiment: Antimycobacterial activity against Mycobacterium kansasii 235/80 after 21 days; format: functional; details: 235/80, 504 h
Mycobacterium kansasii [7] = experiment: Antimycobacterial activity against Mycobacterium kansasii 235/80 after 14 days; format: functional; details: 235/80, 336 h
Mycobacterium kansasii [8] = experiment: Antimycobacterial activity against Mycobacterium kansasii 6509/96 after 7 days; format: functional; details: 6509/96, 168 h
Mycobacterium avium [9] = experiment: Antimycobacterial activity against INH/RIF/OFX resistant Mycobacterium avium 330/88 after 21 days; format: functional; details: 330/88, 504 h
Mycobacterium kansasii [10] = experiment: Antimycobacterial activity against Mycobacterium kansasii 6509/96 after 14 days; format: functional; details: 6509/96, 336 h

Compound | MIC (Mycobacterium avium [1]) [µM] | IC50 (HepG2) [µM] | MIC [2] [µM] | MIC (Mycobacterium kansasii [3]) [µM] | MIC [4] [µM] | MIC (Mycobacterium kansasii [5]) [µM] | MIC (Mycobacterium kansasii [6]) [µM] | MIC (Mycobacterium kansasii [7]) [µM] | MIC (Mycobacterium kansasii [8]) [µM] | MIC (Mycobacterium avium [9]) [µM] | MIC (Mycobacterium kansasii [10]) [µM]
CCCCCCCCCCCNC(=O)NNC(=O)c1ccncc1 | 125 (≈ 41.8 µg/mL) | > 50 | 32 (≈ 10.7 µg/mL) | 16 (≈ 5.35 µg/mL) | 62.5 (≈ 20.9 µg/mL) | 125 (≈ 41.8 µg/mL) | 62.5 (≈ 20.9 µg/mL) | 32 (≈ 10.7 µg/mL) | 62.5 (≈ 20.9 µg/mL) | 125 (≈ 41.8 µg/mL) | 125 (≈ 41.8 µg/mL)
CNc1nnc(-c2ccncc2)o1 | > 1000 | – | 500 (≈ 88.1 µg/mL) | 500 (≈ 88.1 µg/mL) | 500 (≈ 88.1 µg/mL) | 1000 (≈ 176 µg/mL) | > 1000 | 1000 (≈ 176 µg/mL) | 1000 (≈ 176 µg/mL) | > 1000 | 1000 (≈ 176 µg/mL)
CCCCCCCCCCNc1nnc(-c2ccncc2)o1 | 32 (≈ 9.68 µg/mL) | > 50 | 16 (≈ 4.84 µg/mL) | 8 (≈ 2.42 µg/mL) | 16 (≈ 4.84 µg/mL) | 16 (≈ 4.84 µg/mL) | 16 (≈ 4.84 µg/mL) | 16 (≈ 4.84 µg/mL) | 16 (≈ 4.84 µg/mL) | 62.5 (≈ 18.9 µg/mL) | 16 (≈ 4.84 µg/mL)
CCCCCCCCCCCCCCCCNc1nnc(-c2ccncc2)o1 | 250 (≈ 96.6 µg/mL) | – | 250 (≈ 96.6 µg/mL) | 250 (≈ 96.6 µg/mL) | 250 (≈ 96.6 µg/mL) | 500 (≈ 193 µg/mL) | 500 (≈ 193 µg/mL) | 500 (≈ 193 µg/mL) | 250 (≈ 96.6 µg/mL) | 250 (≈ 96.6 µg/mL) | 500 (≈ 193 µg/mL)
CCCCCCCCCCCCCCCCCCNc1nnc(-c2ccncc2)o1 | 500 (≈ 207 µg/mL) | – | 125 (≈ 51.8 µg/mL) | 250 (≈ 104 µg/mL) | 250 (≈ 104 µg/mL) | 500 (≈ 207 µg/mL) | 250 (≈ 104 µg/mL) | 250 (≈ 104 µg/mL) | 250 (≈ 104 µg/mL) | 500 (≈ 207 µg/mL) | 500 (≈ 207 µg/mL)
CCCCCCCCCNc1nnc(-c2ccncc2)o1 | 125 (≈ 36 µg/mL) | > 50 | 62.5 (≈ 18 µg/mL) | 125 (≈ 36 µg/mL) | 62.5 (≈ 18 µg/mL) | 250 (≈ 72.1 µg/mL) | 250 (≈ 72.1 µg/mL) | 250 (≈ 72.1 µg/mL) | 125 (≈ 36 µg/mL) | 125 (≈ 36 µg/mL) | 250 (≈ 72.1 µg/mL)
CCCCCCCCCCCCCNc1nnc(-c2ccncc2)o1 | 250 (≈ 86.1 µg/mL) | – | 250 (≈ 86.1 µg/mL) | 250 (≈ 86.1 µg/mL) | 250 (≈ 86.1 µg/mL) | 250 (≈ 86.1 µg/mL) | 250 (≈ 86.1 µg/mL) | 250 (≈ 86.1 µg/mL) | 125 (≈ 43.1 µg/mL) | 250 (≈ 86.1 µg/mL) | 250 (≈ 86.1 µg/mL)
CCCCCCCCCCCCCCNc1nnc(-c2ccncc2)o1 | 250 (≈ 89.6 µg/mL) | – | 250 (≈ 89.6 µg/mL) | 250 (≈ 89.6 µg/mL) | 250 (≈ 89.6 µg/mL) | 250 (≈ 89.6 µg/mL) | 250 (≈ 89.6 µg/mL) | 250 (≈ 89.6 µg/mL) | 250 (≈ 89.6 µg/mL) | 250 (≈ 89.6 µg/mL) | 250 (≈ 89.6 µg/mL)
CCCCCCCCNc1nnc(-c2ccncc2)o1 | 62.5 (≈ 17.1 µg/mL) | – | 62.5 (≈ 17.1 µg/mL) | 62.5 (≈ 17.1 µg/mL) | 62.5 (≈ 17.1 µg/mL) | 125 (≈ 34.3 µg/mL) | 125 (≈ 34.3 µg/mL) | 125 (≈ 34.3 µg/mL) | 62.5 (≈ 17.1 µg/mL) | 125 (≈ 34.3 µg/mL) | 125 (≈ 34.3 µg/mL)
CCCCCCCCCCCCCCCCNC(=O)NNC(=O)c1ccncc1 | 125 (≈ 50.6 µg/mL) | > 50 | 32 (≈ 12.9 µg/mL) | 32 (≈ 12.9 µg/mL) | 62.5 (≈ 25.3 µg/mL) | 62.5 (≈ 25.3 µg/mL) | 62.5 (≈ 25.3 µg/mL) | 62.5 (≈ 25.3 µg/mL) | 32 (≈ 12.9 µg/mL) | 125 (≈ 50.6 µg/mL) | 62.5 (≈ 25.3 µg/mL)
CCCCCCCNc1nnc(-c2ccncc2)o1 | 500 (≈ 130 µg/mL) | – | 125 (≈ 32.5 µg/mL) | 250 (≈ 65.1 µg/mL) | 125 (≈ 32.5 µg/mL) | 500 (≈ 130 µg/mL) | 500 (≈ 130 µg/mL) | 500 (≈ 130 µg/mL) | 250 (≈ 65.1 µg/mL) | 500 (≈ 130 µg/mL) | 500 (≈ 130 µg/mL)
CCCCCCNc1nnc(-c2ccncc2)o1 | 500 (≈ 123 µg/mL) | – | 250 (≈ 61.6 µg/mL) | 250 (≈ 61.6 µg/mL) | 250 (≈ 61.6 µg/mL) | 500 (≈ 123 µg/mL) | 500 (≈ 123 µg/mL) | 500 (≈ 123 µg/mL) | 125 (≈ 30.8 µg/mL) | 500 (≈ 123 µg/mL) | 250 (≈ 61.6 µg/mL)
CCNc1nnc(-c2ccncc2)o1 | > 1000 | – | > 1000 | 1000 (≈ 190 µg/mL) | > 1000 | > 1000 | > 1000 | > 1000 | 1000 (≈ 190 µg/mL) | > 1000 | > 1000
CCCCCCCCCCCCCCCNc1nnc(-c2ccncc2)o1 | 250 (≈ 93.1 µg/mL) | – | 125 (≈ 46.6 µg/mL) | 62.5 (≈ 23.3 µg/mL) | 125 (≈ 46.6 µg/mL) | 250 (≈ 93.1 µg/mL) | 250 (≈ 93.1 µg/mL) | 125 (≈ 46.6 µg/mL) | 125 (≈ 46.6 µg/mL) | 500 (≈ 186 µg/mL) | 250 (≈ 93.1 µg/mL)
CCCNc1nnc(-c2ccncc2)o1 | > 1000 | – | 500 (≈ 102 µg/mL) | 500 (≈ 102 µg/mL) | 500 (≈ 102 µg/mL) | 1000 (≈ 204 µg/mL) | 1000 (≈ 204 µg/mL) | 1000 (≈ 204 µg/mL) | 1000 (≈ 204 µg/mL) | > 1000 | 1000 (≈ 204 µg/mL)
CCCCNc1nnc(-c2ccncc2)o1 | > 1000 | – | 250 (≈ 54.6 µg/mL) | 500 (≈ 109 µg/mL) | 500 (≈ 109 µg/mL) | 1000 (≈ 218 µg/mL) | 1000 (≈ 218 µg/mL) | 1000 (≈ 218 µg/mL) | 1000 (≈ 218 µg/mL) | > 1000 | 1000 (≈ 218 µg/mL)
CCCCCNc1nnc(-c2ccncc2)o1 | > 1000 | – | 62.5 (≈ 14.5 µg/mL) | 500 (≈ 116 µg/mL) | 62.5 (≈ 14.5 µg/mL) | 1000 (≈ 232 µg/mL) | 1000 (≈ 232 µg/mL) | 1000 (≈ 232 µg/mL) | 500 (≈ 116 µg/mL) | > 1000 | 1000 (≈ 232 µg/mL)
